From ChEMBL document CHEMBL1137362, “Synthesis and radioligand binding studies of methoxylated 1,2,3,4-tetrahydroisoquinolinium derivatives as ligands of the apamin-sensitive Ca2+-activated K+ channels” (J Med Chem, 2006) come the findings set out here.

In test [1] the target is Small conductance calcium-activated potassium channel (Rattus norvegicus) (UniProt P70604+P70606+P70605). Put plainly: Displacement of [125I]apamin from Wistar rat cortical apamin-sensitive site at 10 uM. The format is protein assay. A digest of the protocol: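 Single-concentration screen at 10 µM: rat cortical synaptosomes (0.2 mg protein/mL) with 10 pM 125I-apamin, 1 h at 0 °C, Tris-HCl pH 7.5 buffer with 5.4 mM KCl and 0.1% BSA. Percent of specific radioligand binding displaced is reported; nonspecific binding defined with 0.1 µM apamin; filtration and scintillation counting; n = 3.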
(In general: Displacement assays read how much labelled ligand stays bound in the presence of the test substance.)

For test [2], the species on record is Rattus norvegicus. Put plainly: Blockade of apamin-sensitive AHP in Wistar rat dopaminergic neurons by electrophysiology assay at 100 uM. The format is functional, organism-based. Particulars: neuron. A digest of the protocol:
(§1)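 Intracellular bridge-balance recording of the apamin-sensitive AHP in dopaminergic neurons; drugs dissolved in water. IC50 obtained by fitting E = Emax/[1 + (IC50/x)h]; percent AHP block reported at 100 µM; means ± SEM, n = 3.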

For test [3], the species on record is Rattus norvegicus. Put plainly: Blockade of apamin-sensitive AHP in Wistar rat dopaminergic neurons by electrophysiology assay. The format is functional, organism-based. The conditions noted are these: Neuron. Summed up:
as §1

In test [4] the target is Small conductance calcium-activated potassium channel (Rattus norvegicus, UniProt P70604+P70606+P70605). Put plainly: Displacement of [125I]apamin from Wistar rat cortical apamin-sensitive site. The format is protein assay.

The Inhibition is how much of the control response was suppressed. Read a high Inhibition as a response far below the control. By IC50 is commonly meant the concentration that gives 50% inhibition. Lower therefore signals greater potency in that assay. In general, Ki refers to the equilibrium dissociation constant of an inhibitor or competing ligand from its target.

Regarding `CCCC1c2cc(OC)c(OC)cc2CC[N+]1(C)C` (stereo unspecified), the Activity in test [1] was 6%. On the same count and under the same terms, the figure for `COc1cc2c(c(OC)c1OC)C(Cc1ccc3ccccc3c1)N(C)CC2` (stereo unspecified) is 0%; for `COc1cc2c(c(OC)c1)C(Cc1ccc3ccccc3c1)N(C)CC2` (stereo unspecified) it is 0%; for `COc1cc2c(c(OC)c1)C(Cc1ccc(OC)c(OC)c1)N(C)CC2` (stereo unspecified) it is 0%.

For `CN1CCc2ccccc2C1Cc1ccc2ccccc2c1` (stereo unspecified), in test [1], the Activity was determined as 0%.

`COc1ccc(CC2c3c(cc(OC)c(OC)c3OC)CCN2C)cc1OC` (stereo unspecified): the Activity in test [1] was 27%. This compound gave an Inhibition in the test listed under Rattus norvegicus [2] of 51.9%. With `COc1ccc(CC2c3c(ccc(OC)c3OC)CCN2C)cc1OC` (stereo unspecified), the Activity in test [1] is 3%. In the case of `COc1ccc(CC2c3c(ccc(OC)c3OC)CC[N+]2(C)C)cc1OC` (stereo unspecified), the Activity in test [1] came to 24%. As for `CCCC1c2cc(OC)c(OC)cc2CCN1C` (stereo unspecified), in test [1], the Activity came to 0%. Still for that read-out and setting: the figure for `COc1ccc2c(c1OC)C(Cc1ccc3ccccc3c1)[N+](C)(C)CC2` (stereo unspecified) is 18%. In the test filed under Rattus norvegicus [3], `COc1ccc(C[C@H]2c3cc(OC)c(OC)cc3CC[N+]2(C)C)cc1OC.[I-]` [LAUDANOSINE METHIODIDE] registered an IC50 of 15 µM. Also, the Ki in test [4] was 1.3 µM.

As for `COc1cc2c(cc1OC)C(Cc1ccc3ccccc3c1)N(C)CC2` (stereo unspecified), the Activity in test [1] is 6%. With `COc1ccc2c(c1OC)C(=O)O[C@@H]2[C@H]1c2c(cc3c(c2OC)OCO3)CC[N+]1(C)C.[I-]`, the Ki in test [4] is 3.6 µM.

As to `COc1cc2c(cc1OC)C(CC(C)C)[N+](C)(C)CC2` (stereo unspecified), the Activity in test [1] came out at 0%. Regarding `COc1cc2c(cc1OC)C(Cc1ccc3ccccc3c1)[N+](C)(C)CC2.[I-]` (stereo unspecified), the Activity in test [1] turned out to be 70%. In test [4], the Ki turned out to be 0.91 µM. With `COc1ccc(CCC2c3cc(OC)c(OC)cc3CCN2C)cc1OC` (stereo unspecified), in test [1], the Activity is 11%. Same read-out and setting: the figure for `COc1ccc2c(c1OC)C(Cc1ccc3ccccc3c1)N(C)CC2` (stereo unspecified) is 0%; for `C[N+]1(C)CCc2ccccc2C1Cc1ccc2ccccc2c1` (stereo unspecified) it is 1%. `COc1cc2c(c(OC)c1)C(Cc1ccc(OC)c(OC)c1)[N+](C)(C)CC2` (stereo unspecified): the Activity in test [1] was 20%. Still for that read-out and setting: the value for `COc1cc2c(c(OC)c1)C(Cc1ccc3ccccc3c1)[N+](C)(C)CC2` (stereo unspecified) was 2%.

For `COc1ccc(CC2c3c(cc(OC)c(OC)c3OC)CC[N+]2(C)C)cc1OC.[I-]` (stereo unspecified), the IC50 in the test filed under Rattus norvegicus [3] stood at 9 µM. The Activity in test [1] worked out at 72%. Also, the Ki in test [4] was determined as 0.73 µM. With `COc1ccc(CCC2c3cc(OC)c(OC)cc3CC[N+]2(C)C)cc1OC.[I-]` (stereo unspecified), the Activity in test [1] worked out at 32%. For the same compound, the Ki in test [4] is 5.4 µM. On the same counts, the results for `COc1cc2c(c(OC)c1OC)C(Cc1ccc3ccccc3c1)[N+](C)(C)CC2.[I-]` (stereo unspecified) are 53% and 2.2 µM. `COc1cc2c(cc1OC)C(CC(C)C)N(C)CC2` (stereo unspecified): the Activity in test [1] worked out at 0%.
